Data as given in ChEMBL document CHEMBL3632607, “Identification and SAR of Glycine Benzamides as Potent Agonists for the GPR139 Receptor” (ACS Med Chem Lett, 2015).
Activity calls are given as the source filed them. No cut-off for these calls is given here.

What was measured:
[1] = molecular target: T1, Probable G-protein coupled receptor 139 (Homo sapiens, UniProt Q6DWJ6); test: Agonist activity at human GPR139 receptor expressed in HEK293 cells assessed as calcium mobilization by FLIPR assay; type: functional, cell-based
T1 sequence (Q6DWJ6 whole entry): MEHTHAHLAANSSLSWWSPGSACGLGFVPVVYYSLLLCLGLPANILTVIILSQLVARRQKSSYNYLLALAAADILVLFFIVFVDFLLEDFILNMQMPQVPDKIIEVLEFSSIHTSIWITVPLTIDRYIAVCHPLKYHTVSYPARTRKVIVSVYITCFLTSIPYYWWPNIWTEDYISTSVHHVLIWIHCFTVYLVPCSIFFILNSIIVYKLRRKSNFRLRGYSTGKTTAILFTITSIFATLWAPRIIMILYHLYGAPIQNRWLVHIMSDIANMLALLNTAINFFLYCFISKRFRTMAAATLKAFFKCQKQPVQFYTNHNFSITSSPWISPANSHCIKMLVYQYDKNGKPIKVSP

[2] = Apparent permeability of the compound in MDCK cells; type: ADME, cell-based, Canis lupus familiaris; conditions: dog
How it was run: (§1)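 Permeability was measured in MDR1-transfected Madin Darby canine kidney (MDR1-MDCK) cells. Papp is given in units of 1 × 10–6 cm/s. The efflux ratio is Papp basal-to-apical divided by Papp apical-to-basal.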

[3] = Fraction unbound in rat plasma at 0.1 to 10 uM after 6 hrs by LC-MS/MS analysis; type: ADME, cell-free
[4] = Cmax in Sprague-Dawley rat at 5 mg/kg, po; type: ADME, organism-based; set-up: dose 5 mg/kg, route oral; conditions: in vivo
Cytochrome P450 2C19 = Cytochrome P450 2C19 (Homo sapiens, UniProt P33261); test: Inhibition of CYP2C19 in human liver microsomes using S-mephenytoin as substrate up to 10 uM by LC-MS/MS analysis; type: ADME
Cytochrome P450 2C19, sequence (P33261 whole entry): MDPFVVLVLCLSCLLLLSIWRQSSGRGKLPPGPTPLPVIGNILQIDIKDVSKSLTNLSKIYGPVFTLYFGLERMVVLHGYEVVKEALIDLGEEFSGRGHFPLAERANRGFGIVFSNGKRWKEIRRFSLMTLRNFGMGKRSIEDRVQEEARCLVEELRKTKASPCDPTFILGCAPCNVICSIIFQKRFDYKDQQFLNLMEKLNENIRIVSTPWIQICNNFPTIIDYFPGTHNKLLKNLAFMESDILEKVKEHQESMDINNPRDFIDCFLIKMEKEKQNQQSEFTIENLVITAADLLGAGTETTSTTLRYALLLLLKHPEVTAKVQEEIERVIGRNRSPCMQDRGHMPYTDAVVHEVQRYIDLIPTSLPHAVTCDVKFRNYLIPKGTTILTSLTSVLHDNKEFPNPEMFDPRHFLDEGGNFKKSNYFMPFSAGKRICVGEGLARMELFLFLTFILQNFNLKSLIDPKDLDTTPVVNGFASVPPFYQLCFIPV

[5] = AUC in Sprague-Dawley rat at 1 mg/kg, iv and 5 mg/kg, po; type: ADME, organism-based; conditions: in vivo
[6] = Oral bioavailability in Sprague-Dawley rat at 5 mg/kg; type: ADME, organism-based; conditions: in vivo
[7] = molecular target: T2, Probable G-protein coupled receptor 139 (Homo sapiens) (UniProt Q6DWJ6); test: Total binding affinity to human GPR139 receptor expressed in CHO-TRex cells at 10 nM after 60 mins by scintillation counting; type: cell-based
T2 sequence (whole entry): T1 sequence (Q6DWJ6 whole entry)
How it was run: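 Whole CHO-TRex cells stably expressing human GPR139 were incubated with 10 nM of the tritiated ligand to measure total binding. Nonspecific binding was defined by blocking with 10 μM of an unlabelled reference GPR139 agonist. Specific binding was taken as total minus nonspecific.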

[8] = Volume of distribution at steady state in Sprague-Dawley rat at 1 mg/kg, iv and 5 mg/kg, po; type: ADME, organism-based; conditions: in vivo, read-out: Vdss
[9] = Efflux ratio of apparent permeability from basolateral to apical side to apical to basolateral side in MDCK cells; type: ADME, cell-based, Canis lupus familiaris; conditions: dog; how it was run: as §1
[10] = Aqueous solubility of the compound in 30 mM phosphate buffer at pH 2 after 3 days; type: physicochemical
[11] = Extraction ratio in human liver microsomes at 1 uM after 1 hr by LC-MS/MS analysis; type: ADME; conditions: read-out: ERH
How it was run: (§2)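 Extraction ratio is in vitro microsomal clearance divided by Q, the species-specific hepatic blood flow (human or rat).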

[12] = Clearance in Sprague-Dawley rat at 1 mg/kg, iv; type: ADME, organism-based; conditions: in vivo
Cytochrome P450 3A4 = Cytochrome P450 3A4 (Homo sapiens, UniProt P08684); test: Inhibition of CYP3A4 in human liver microsomes using midazolam as substrate up to 10 uM by LC-MS/MS analysis; type: ADME
Cytochrome P450 3A4, sequence (P08684 whole entry): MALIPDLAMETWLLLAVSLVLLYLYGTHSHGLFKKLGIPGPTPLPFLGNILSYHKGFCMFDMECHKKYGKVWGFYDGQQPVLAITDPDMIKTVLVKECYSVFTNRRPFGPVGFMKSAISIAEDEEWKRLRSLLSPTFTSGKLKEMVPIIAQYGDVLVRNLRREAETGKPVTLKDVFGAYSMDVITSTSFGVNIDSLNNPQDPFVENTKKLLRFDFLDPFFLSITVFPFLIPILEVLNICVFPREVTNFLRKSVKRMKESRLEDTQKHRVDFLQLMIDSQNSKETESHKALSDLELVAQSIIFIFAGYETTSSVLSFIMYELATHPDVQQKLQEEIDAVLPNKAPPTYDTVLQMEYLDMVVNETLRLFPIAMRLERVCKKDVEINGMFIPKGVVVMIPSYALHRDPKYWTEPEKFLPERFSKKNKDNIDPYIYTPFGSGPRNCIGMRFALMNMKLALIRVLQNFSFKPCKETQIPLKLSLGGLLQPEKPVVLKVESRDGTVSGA

Cytochrome P450 2C9 = Cytochrome P450 2C9 (Homo sapiens, UniProt P11712); test: Inhibition of CYP2C9 in human liver microsomes using diclofenac as substrate up to 10 uM by LC-MS/MS analysis; type: ADME
Cytochrome P450 2C9, sequence (P11712 whole entry): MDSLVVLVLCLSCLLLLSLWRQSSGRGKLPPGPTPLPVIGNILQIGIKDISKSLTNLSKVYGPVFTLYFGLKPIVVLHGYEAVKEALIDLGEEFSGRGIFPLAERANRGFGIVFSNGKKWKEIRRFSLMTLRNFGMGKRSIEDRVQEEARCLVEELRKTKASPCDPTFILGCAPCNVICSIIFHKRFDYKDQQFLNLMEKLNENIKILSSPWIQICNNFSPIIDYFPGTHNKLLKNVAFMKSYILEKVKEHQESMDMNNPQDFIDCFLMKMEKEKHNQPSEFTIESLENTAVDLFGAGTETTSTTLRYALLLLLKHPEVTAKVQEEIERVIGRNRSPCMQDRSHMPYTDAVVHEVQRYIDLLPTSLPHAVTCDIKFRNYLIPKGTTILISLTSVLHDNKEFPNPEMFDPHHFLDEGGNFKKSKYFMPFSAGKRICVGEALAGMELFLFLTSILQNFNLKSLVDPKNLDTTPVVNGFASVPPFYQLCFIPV

Cytochrome P450 2D6 = Cytochrome P450 2D6 (Homo sapiens, UniProt P10635); test: Inhibition of CYP2D6 in human liver microsomes using dextromethorphan as substrate up to 10 uM by LC-MS/MS analysis; type: ADME
Cytochrome P450 2D6, sequence (P10635 whole entry): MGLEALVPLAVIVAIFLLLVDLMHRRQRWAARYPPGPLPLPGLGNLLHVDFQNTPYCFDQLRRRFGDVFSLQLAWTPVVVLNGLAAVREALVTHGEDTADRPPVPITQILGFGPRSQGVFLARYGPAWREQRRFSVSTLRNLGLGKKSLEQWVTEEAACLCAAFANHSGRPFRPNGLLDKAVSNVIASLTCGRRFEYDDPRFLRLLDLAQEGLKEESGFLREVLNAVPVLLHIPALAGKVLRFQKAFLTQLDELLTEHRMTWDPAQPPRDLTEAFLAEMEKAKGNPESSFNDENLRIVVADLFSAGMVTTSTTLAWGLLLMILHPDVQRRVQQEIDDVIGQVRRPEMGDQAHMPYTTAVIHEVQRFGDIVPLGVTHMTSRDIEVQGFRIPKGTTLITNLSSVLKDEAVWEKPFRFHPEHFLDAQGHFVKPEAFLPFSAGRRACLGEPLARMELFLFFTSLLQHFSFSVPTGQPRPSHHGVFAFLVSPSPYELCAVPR

Cytochrome P450 1A2 = molecular target: T3, Cytochrome P450 1A2 (Homo sapiens, UniProt P05177); test: Inhibition of CYP1A2 in human liver microsomes using phenacetin as substrate up to 10 uM by LC-MS/MS analysis; type: ADME
T3 sequence (P05177 whole entry): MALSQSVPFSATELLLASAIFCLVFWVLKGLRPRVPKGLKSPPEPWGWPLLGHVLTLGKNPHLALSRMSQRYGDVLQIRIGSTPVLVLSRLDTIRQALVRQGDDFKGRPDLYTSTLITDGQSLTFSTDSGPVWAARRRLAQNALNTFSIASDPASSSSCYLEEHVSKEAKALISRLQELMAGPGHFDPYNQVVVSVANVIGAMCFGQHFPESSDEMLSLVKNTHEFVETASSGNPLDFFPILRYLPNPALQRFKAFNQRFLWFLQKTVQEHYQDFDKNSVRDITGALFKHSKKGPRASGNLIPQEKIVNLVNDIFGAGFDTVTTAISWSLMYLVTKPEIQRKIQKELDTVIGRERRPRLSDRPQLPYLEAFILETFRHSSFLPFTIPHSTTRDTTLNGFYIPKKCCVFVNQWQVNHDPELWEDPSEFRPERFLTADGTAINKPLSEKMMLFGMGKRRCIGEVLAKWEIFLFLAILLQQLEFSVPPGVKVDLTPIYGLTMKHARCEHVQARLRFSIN

[13] = Extraction ratio in rat liver microsomes at 1 uM after 1 hr by LC-MS/MS analysis; type: ADME; conditions: read-out: ERH; how it was run: as §2
[14] = Fraction unbound in rat brain at 0.1 to 10 uM after 6 hrs by LC-MS/MS analysis; type: ADME, tissue-based
[15] = Fraction unbound in human plasma at 0.1 to 10 uM after 6 hrs by LC-MS/MS analysis; type: ADME, cell-free
[16] = Aqueous solubility of the compound in 30 mM phosphate buffer at pH 7 after 3 days; type: physicochemical
[17] = molecular target: T4, Protein Gpr142 (Rattus norvegicus) (UniProt F1LWD8); test: Agonist activity at rat GPR142 receptor
T4 sequence (whole entry): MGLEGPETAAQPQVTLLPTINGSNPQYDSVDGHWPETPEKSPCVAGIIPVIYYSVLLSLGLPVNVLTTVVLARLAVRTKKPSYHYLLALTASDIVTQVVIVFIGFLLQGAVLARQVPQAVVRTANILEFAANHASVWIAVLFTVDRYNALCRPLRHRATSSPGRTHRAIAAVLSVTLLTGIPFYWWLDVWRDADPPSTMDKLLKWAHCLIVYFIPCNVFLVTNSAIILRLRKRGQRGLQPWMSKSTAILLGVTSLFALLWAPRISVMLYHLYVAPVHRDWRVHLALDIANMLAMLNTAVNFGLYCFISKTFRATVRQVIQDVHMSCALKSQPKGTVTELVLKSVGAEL

[18] = Half life in Sprague-Dawley rat at 1 mg/kg, iv; type: ADME, organism-based; conditions: in vivo
[19] = Ratio of drug level in brain to plasma in Sprague-Dawley rat at 1 mg/kg, iv and 5 mg/kg, po; type: ADME, organism-based; conditions: read-out: BPR
Cytochrome P450 2C8 = molecular target: T5, Cytochrome P450 2C8 (Homo sapiens, UniProt P10632); test: Inhibition of CYP2C8 in human liver microsomes using paclitaxel as substrate up to 10 uM by LC-MS/MS analysis; type: ADME
T5 sequence (P10632 whole entry): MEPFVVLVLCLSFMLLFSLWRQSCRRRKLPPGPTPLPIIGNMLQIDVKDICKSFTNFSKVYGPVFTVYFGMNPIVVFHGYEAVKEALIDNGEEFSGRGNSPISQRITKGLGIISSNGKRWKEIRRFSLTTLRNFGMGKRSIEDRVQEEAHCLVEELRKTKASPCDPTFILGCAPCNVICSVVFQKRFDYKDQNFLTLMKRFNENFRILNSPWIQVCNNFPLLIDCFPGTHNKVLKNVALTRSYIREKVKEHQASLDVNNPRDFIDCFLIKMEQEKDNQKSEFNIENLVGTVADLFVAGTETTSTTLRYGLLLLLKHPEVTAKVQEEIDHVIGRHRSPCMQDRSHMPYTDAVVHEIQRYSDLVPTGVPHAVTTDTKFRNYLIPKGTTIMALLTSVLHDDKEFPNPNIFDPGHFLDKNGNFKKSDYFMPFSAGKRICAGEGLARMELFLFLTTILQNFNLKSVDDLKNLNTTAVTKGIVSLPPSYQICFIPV

SMILES: C[C@@H](NC(=O)CNC(=O)c1cccc(Cl)c1)c1ccccc1
- EC50 [1]: 2100 nM

SMILES: COc1cccc(C(=O)N[C@@H](CO)C(=O)N[C@@H](C)c2ccccc2)c1
- EC50 [1]: 283 nM

SMILES: CC(NC(=O)CSC(=O)c1ccccc1)c1ccccc1 (stereo not given)
- EC50 [1]: 670 nM

SMILES: C[C@H](NC(=O)CNC(=O)c1ccc(Cl)cc1)c1ccccc1
- EC50 [1]: 118 nM

SMILES: C[C@H](NC(=O)CNC(=O)c1cccc(F)c1)c1ccccc1
- EC50 [1]: 54 nM

SMILES: COc1cccc(C(=O)N[C@@H](Cc2ccccc2)C(=O)N[C@@H](C)c2ccccc2)c1
- EC50 [1]: 10000 nM

SMILES: C[C@H](NC(=O)CNC(=O)c1ccccc1Cl)c1ccccc1
- EC50 [1]: 150 nM

SMILES: C[C@H](NCCNC(=O)c1cccc(Cl)c1)c1ccccc1
- EC50 [1]: > 10000 nM

SMILES: C[C@H](NC(=O)CNC(=O)c1cccc(OC(F)(F)F)c1)c1ccccc1
- EC50 [1]: 46 nM

SMILES: C[C@H](NC(=O)CNCc1cccc(Cl)c1)c1ccccc1
- EC50 [1]: > 10000 nM

SMILES: C[C@H](NC(=O)CNC(=O)c1cccc(Cl)c1Cl)c1ccccc1
- EC50 [1]: 52 nM

SMILES: COc1cccc(C(=O)N[C@@H](C)C(=O)N[C@@H](C)c2ccccc2)c1
- EC50 [1]: 66 nM

SMILES: C[C@H](NC(=O)CNC(=O)c1cc(Cl)ccc1Cl)c1ccccc1
- EC50 [1]: 40 nM

SMILES: C[C@H](NC(=O)CNC(=O)c1cc(Cl)cc(Br)c1)c1ccccc1
- EC50 [1]: 78 nM

SMILES: COc1cccc(C(=O)N[C@H](C)C(=O)N[C@@H](C)c2ccccc2)c1
- EC50 [1]: 440 nM

SMILES: C[C@H](NC(=O)CNC(=O)c1ccc(Cl)c(Cl)c1)c1ccccc1
- EC50 [1]: 193 nM

SMILES: C[C@H](NC(=O)CNC(=O)c1cccc(Cl)c1)c1ccccc1
- Papp [2]: 32 ×10⁻⁶ cm/s
- fraction unbound at 6 h, up to 10 µM [3]: 0.25
- Cmax [4]: 317 ng/mL
- inhibition (INH) (Cytochrome P450 2C19): Not Active
- AUC [5]: 683 ng·h/mL
- bioavailability [6]: 49%
- Activity [7]: Active
- Vd [8]: 2.1 L/kg
- efflux ratio [9]: 1.7
- solubility at 72 h [10]: > 35 µM
- hepatic extraction ratio at 1 h, 1 µM [11]: 0.3
- clearance [12]: 53 mL/min/kg
- inhibition (INH) (Cytochrome P450 3A4): Not Active
- inhibition (INH) (Cytochrome P450 2C9): Not Active
- inhibition (INH) (Cytochrome P450 2D6): Not Active
- inhibition (INH) (Cytochrome P450 1A2): Not Active
- hepatic extraction ratio at 1 h, 1 µM [13]: 0.4
- fraction unbound at 6 h, up to 10 µM [14]: 0.09
- fraction unbound at 6 h, up to 10 µM [15]: 0.1
- solubility at 72 h [16]: > 35 µM
- Activity [17]: inactive
- half-life [18]: 2.5 h
- Kp [19]: 1.2
- inhibition (INH) (Cytochrome P450 2C8): Not Active

SMILES: C[C@H](NC(=O)CNC(=O)c1cc(F)cc(Cl)c1)c1ccccc1
- EC50 [1]: 24 nM

SMILES: Cc1cccc(C(=O)NCC(=O)N[C@@H](C)c2ccccc2)c1
- EC50 [1]: 24 nM

SMILES: COc1cccc(C(=O)NCC(=O)N[C@H](C)c2ccccc2)c1
- EC50 [1]: 1700 nM

SMILES: C[C@H](NC(=O)CNC(=O)c1cc(Cl)cc(Cl)c1)c1ccccc1
- EC50 [1]: 46 nM

SMILES: COc1cc(OC)cc(C(=O)NNC(=O)Nc2cccc3ccccc23)c1
- EC50 [1]: 43 nM

SMILES: C[C@H](NC(=O)CNC(=O)c1cccc(C#N)c1)c1ccccc1
- EC50 [1]: 59 nM

SMILES: C[C@H](NC(=O)CNC(=O)c1cccc(C(F)(F)F)c1)c1ccccc1
- EC50 [1]: 52 nM

SMILES: COc1cc(OC)cc(C(=O)NCC(=O)N[C@@H](C)c2ccccc2)c1
- EC50 [1]: 32 nM

SMILES: C[C@H](NC(=O)CNC(=O)c1ccccc1)c1ccccc1
- EC50 [1]: 162 nM

SMILES: COc1cccc(C(=O)NCC(=O)N[C@@H](C)c2ccccc2)c1
- Papp [2]: 16 ×10⁻⁶ cm/s
- fraction unbound at 6 h, up to 10 µM [3]: 0.36
- inhibition (INH) (Cytochrome P450 2C19): Not Active
- efflux ratio [9]: 5.5
- solubility at 72 h [10]: > 35 µM
- hepatic extraction ratio at 1 h, 1 µM [11]: 0.3
- inhibition (INH) (Cytochrome P450 3A4): Not Active
- inhibition (INH) (Cytochrome P450 2C9): Not Active
- inhibition (INH) (Cytochrome P450 2D6): Not Active
- EC50 [1]: 33 nM
- inhibition (INH) (Cytochrome P450 1A2): Not Active
- hepatic extraction ratio at 1 h, 1 µM [13]: 0.8
- fraction unbound at 6 h, up to 10 µM [14]: 0.16
- fraction unbound at 6 h, up to 10 µM [15]: 0.14
- solubility at 72 h [16]: > 35 µM
- inhibition (INH) (Cytochrome P450 2C8): Not Active
